The target in this test is LigAB (Sphingobium sp. SYK-6, UniProt P22635+P22636). Nature of the test: inhibition of PCA dioxygenation, O2 consumption, Clark-type electrode. The test is classed as biochemical. As to conditions: read-out: % inhibition ^b. In outline: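 Anaerobically purified LigAB (His-tag removed) started the reaction at 3–7 nM final. Reactions ran in air-saturated 50 mM Tris pH 7.5 at 25 °C with 500 μM PCA plus 1 mM test compound, read by O2 consumption. Percent inhibition came from comparing rates with those of PCA-only assays run directly before and after.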
LigAB, sequence (P22635 whole entry): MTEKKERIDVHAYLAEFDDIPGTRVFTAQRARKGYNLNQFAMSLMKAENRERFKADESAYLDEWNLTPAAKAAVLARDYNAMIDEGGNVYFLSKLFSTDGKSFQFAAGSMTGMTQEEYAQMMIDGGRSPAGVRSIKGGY
LigAB, sequence (P22636 whole entry): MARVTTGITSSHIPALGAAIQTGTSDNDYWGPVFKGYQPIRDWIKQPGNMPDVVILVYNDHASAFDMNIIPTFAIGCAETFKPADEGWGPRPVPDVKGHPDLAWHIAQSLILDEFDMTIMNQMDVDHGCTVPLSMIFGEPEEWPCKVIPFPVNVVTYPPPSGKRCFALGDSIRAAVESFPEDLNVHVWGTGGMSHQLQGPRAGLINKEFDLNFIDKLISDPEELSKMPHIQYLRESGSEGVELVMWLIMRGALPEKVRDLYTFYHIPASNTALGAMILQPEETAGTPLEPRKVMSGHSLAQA

For orientation: inhibition means the change of the read-out against control, counted positive when it falls. In the case of `Cc1ccc(O)c(O)c1` [4-methylcatechol], the inhibition at 1000 µM came out at 28%. Under `O=[N+]([O-])c1ccc(O)c(O)c1` [4-nitrocatechol] stands 31%.

The record behind these values is publication PMC3926093 (Biochemistry, 2013).
